Consider 34 compounds from ChEMBL document CHEMBL3992537, “Design, Synthesis, and Biological Evaluation of Small, High-Affinity Siglec-7 Ligands: Toward Novel Inhibitors of Cancer Immune Evasion” (J Med Chem, 2017).

For the first assay, the target named is T1, Sialic acid-binding Ig-like lectin 7 (Homo sapiens, UniProt Q9Y286). The assay is described as follows: Binding affinity to human IgG1-fused Siglec-7-Fc assessed as inhibition of Siglec-7-Fc binding to RBC preincubated for 10 mins followed by RBC addition measured after 20 mins by FACS analysis relative to sodium (4S,5R,6R)-5-acetamido-4-hydroxy-2-methoxy-6-((1R,2R)-1,2,3 trihydroxypropyl)tetrahydro-2H-pyran-2-carboxylate. In short, it runs like this: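 RBC flow-cytometry competition as above: Siglec-7-Fc 0.2 μg/mL with ligand 10 min at RT, then RBCs 20 min on ice, detected by anti-Fc-biotin/streptavidin-PE MFI. The reference ligand α-Me Neu5Ac is run in the same test. Relative inhibitory potency is calculated intra-test against it to offset inter-test variation from fresh RBCs.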
T1 sequence (Q9Y286 whole entry, the tested form may be a part): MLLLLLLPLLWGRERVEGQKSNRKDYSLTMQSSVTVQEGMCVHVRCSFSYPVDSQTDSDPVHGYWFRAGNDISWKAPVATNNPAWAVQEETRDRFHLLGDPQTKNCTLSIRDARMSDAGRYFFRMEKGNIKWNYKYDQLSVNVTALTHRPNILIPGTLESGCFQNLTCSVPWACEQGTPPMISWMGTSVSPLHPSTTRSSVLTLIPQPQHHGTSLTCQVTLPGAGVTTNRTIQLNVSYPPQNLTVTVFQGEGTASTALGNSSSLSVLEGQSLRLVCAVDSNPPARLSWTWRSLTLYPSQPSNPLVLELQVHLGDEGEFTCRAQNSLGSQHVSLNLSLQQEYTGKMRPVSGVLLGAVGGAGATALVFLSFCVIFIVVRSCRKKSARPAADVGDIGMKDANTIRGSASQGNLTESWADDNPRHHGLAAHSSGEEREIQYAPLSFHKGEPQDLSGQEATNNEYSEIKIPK
Consider `CCCS(=O)(=O)NC[C@@H](O)[C@@H](O)[C@@H]1O[C@@](OCCCn2cc(-c3ccc(-c4ccccc4)cc3)nn2)(C(=O)O)C[C@H](O)[C@H]1NC(C)=O`, for which the fold change (FC) was 0.33. The same measure, in the same setting: in the case of `CC(=O)N[C@H]1[C@H]([C@H](O)[C@H](O)CNC(=O)C(=O)Nc2ccccc2)O[C@@](OCCCn2cc(-c3ccc(-c4ccccc4)cc3)nn2)(C(=O)O)C[C@@H]1O` it was 6.8; in that of `CCCCS(=O)(=O)NC[C@@H](O)[C@@H](O)[C@@H]1O[C@@](OCCCn2cc(-c3ccc(-c4ccccc4)cc3)nn2)(C(=O)O)C[C@H](O)[C@H]1NC(C)=O`, 0.16. On the same count and under the same terms, in the case of `CCCNC[C@@H](O)[C@@H](O)[C@@H]1O[C@@](OCCCn2cc(-c3ccc(-c4ccccc4)cc3)nn2)(C(=O)O)C[C@H](O)[C@H]1NC(C)=O` it was below 0.5; in that of `COC1(C(=O)O)C[C@H](O)[C@@H](NC(C)=O)[C@H]([C@H](O)[C@H](O)CNC(=O)CC23CC4CC(CC(C4)C2)C3)O1` (stereo not given in full), below 1.5. Turning to `CC(=O)N[C@H]1[C@H]([C@H](O)[C@H](O)CNC(=O)C(=O)O)O[C@@](OCCCn2cc(-c3ccc(-c4ccccc4)cc3)nn2)(C(=O)O)C[C@@H]1O`, the fold change (FC) came to 3.6. On the same count and under the same terms, with `COC1(C(=O)O)C[C@H](O)[C@@H](NC(C)=O)[C@H]([C@H](O)[C@H](O)CNC(=O)CC2CCCCC2)O1` (stereo not given in full) the figure was below 1.5. Still for that read-out and setting: in the case of `COC1(C(=O)O)C[C@H](O)[C@@H](NC(C)=O)[C@H]([C@H](O)[C@H](O)CNC(=O)Cc2cccc3ccccc23)O1` (stereo not given in full) it was below 1.5.

For the compound `CC(=O)N[C@H]1[C@H]([C@H](O)[C@H](O)CNS(=O)(=O)C(F)(F)F)O[C@@](OCCCn2cc(-c3ccc(-c4ccccc4)cc3)nn2)(C(=O)O)C[C@@H]1O`, the fold change (FC) is 0.41.

For the compound `COC1(C(=O)O)C[C@H](O)[C@@H](NC(C)=O)[C@H]([C@H](O)[C@H](O)CNC(=O)Cc2ccc(-c3ccccc3)cc2)O1` (stereo not given in full), the fold change (FC) was 4.5.

Regarding `CC(=O)NC[C@@H](O)[C@@H](O)[C@@H]1O[C@@](OCCCn2cc(-c3ccc(-c4ccccc4)cc3)nn2)(C(=O)O)C[C@H](O)[C@H]1NC(C)=O`, the fold change (FC) was 0.73.

`CC(=O)N[C@H]1[C@H]([C@H](O)[C@H](O)CN)O[C@@](OCCCn2cc(-c3ccc(-c4ccccc4)cc3)nn2)(C(=O)O)C[C@@H]1O`: the fold change (FC) was 0.24. Same read-out and setting: with `CC(=O)N[C@H]1[C@H]([C@H](O)[C@H](O)CNc2c(O)c(=O)c2=O)O[C@@](OCCCn2cc(-c3ccc(-c4ccccc4)cc3)nn2)(C(=O)O)C[C@@H]1O` the figure was 0.28; with `CC(=O)N[C@H]1[C@H]([C@H](O)[C@H](O)CO)O[C@@](OCCCn2cc(-c3ccc(-c4ccccc4)cc3)nn2)(C(=O)O)C[C@@H]1O`, 152; with `COC1(C(=O)O)C[C@H](O)[C@@H](NC(C)=O)[C@H]([C@H](O)[C@H](O)CNC(=O)C(=O)Nc2ccccc2)O1` (stereo not given in full), 58. For the compound `CC(=O)N[C@H]1[C@H]([C@H](O)[C@@H](C)O)O[C@@](OCCCn2cc(-c3ccc(-c4ccccc4)cc3)nn2)(C(=O)O)C[C@@H]1O`, the fold change (FC) was 0.15. On the same count and under the same terms, in the case of `CC(=O)N[C@H]1[C@H]([C@H](O)[C@H](O)CNC(=O)Cc2ccccc2)O[C@@](OCCCn2cc(-c3ccc(-c4ccccc4)cc3)nn2)(C(=O)O)C[C@@H]1O` it was 0.6; in that of `CC(=O)N[C@H]1[C@H]([C@H](O)[C@H](O)CNS(=O)(=O)c2ccccc2)O[C@@](OCCCn2cc(-c3ccc(-c4ccccc4)cc3)nn2)(C(=O)O)C[C@@H]1O`, 0.49.

Turning to `COC1(C(=O)O)C[C@H](O)[C@@H](NC(C)=O)[C@H]([C@H](O)[C@H](O)CNC(=O)Cc2ccccc2)O1` (stereo not given in full), the fold change (FC) turned out to be 10. `CC(=O)N[C@H]1[C@H]([C@H](O)[C@H](O)CNS(=O)(=O)NS(N)(=O)=O)O[C@@](OCCCn2cc(-c3ccc(-c4ccccc4)cc3)nn2)(C(=O)O)C[C@@H]1O`: the fold change (FC) came out at 1. Turning to `CC(=O)N[C@H]1[C@H]([C@H](O)[C@H](O)CNS(=O)(=O)c2cccc3c(N(C)C)cccc23)O[C@@](OCCCn2cc(-c3ccc(-c4ccccc4)cc3)nn2)(C(=O)O)C[C@@H]1O`, the fold change (FC) was found to be 0.09. Same read-out and setting: in the case of `COC1(C(=O)O)C[C@H](O)[C@@H](NC(C)=O)[C@H]([C@H](O)[C@H](O)CNC(=O)Cc2ccc3ccccc3c2)O1` (stereo not given in full) it was 8.2; in that of `CC(=O)N[C@H]1[C@H]([C@H](O)[C@H](O)CNS(N)(=O)=O)O[C@@](OCCCn2cc(-c3ccc(-c4ccccc4)cc3)nn2)(C(=O)O)C[C@@H]1O`, 0.45. Consider `COC1(C(=O)O)C[C@H](O)[C@@H](NC(C)=O)[C@H]([C@H](O)[C@H](O)CNC(=O)c2ccc(-c3ccccc3)cc2)O1` (stereo not given in full), for which the fold change (FC) is below 1.5.

Consider `CC(=O)N[C@H]1[C@H]([C@H](O)[C@H](O)CS)O[C@@](OCCCn2cc(-c3ccc(-c4ccccc4)cc3)nn2)(C(=O)O)C[C@@H]1O`, for which the fold change (FC) amounted to 0.52. In the case of `CC(=O)N[C@H]1[C@H]([C@H](O)[C@H](O)CNC(=O)C(N)=O)O[C@@](OCCCn2cc(-c3ccc(-c4ccccc4)cc3)nn2)(C(=O)O)C[C@@H]1O`, the fold change (FC) is 3.5. Take `COC1(C(=O)O)C[C@H](O)[C@@H](NC(C)=O)[C@H]([C@H](O)[C@H](O)CNC(=O)C(N)=O)O1` (stereo not given in full): the fold change (FC) worked out at 4.1. For the compound `COC1(C(=O)O)C[C@H](O)[C@@H](NC(C)=O)[C@H]([C@H](O)[C@H](O)CNC(=O)c2ccccc2)O1` (stereo not given in full), the fold change (FC) is below 1.5. On the same count and under the same terms, with `CC(=O)N[C@H]1[C@H]([C@H](O)[C@H](O)CNS(=O)(=O)Cc2ccccc2)O[C@@](OCCCn2cc(-c3ccc(-c4ccccc4)cc3)nn2)(C(=O)O)C[C@@H]1O` the figure was 0.17; with `CC(=O)N[C@H]1[C@H]([C@H](O)[C@H](O)CNS(=O)(=O)O)O[C@@](OCCCn2cc(-c3ccc(-c4ccccc4)cc3)nn2)(C(=O)O)C[C@@H]1O`, 33; with `CC(=O)N[C@H]1[C@H]([C@H](O)[C@H](O)CNCc2ccccc2)O[C@@](OCCCn2cc(-c3ccc(-c4ccccc4)cc3)nn2)(C(=O)O)C[C@@H]1O`, below 0.5. Still for that read-out and setting: in the case of `CC(=O)N[C@H]1[C@H]([C@H](O)[C@H](O)CNS(=O)(=O)NC(=O)OCc2ccccc2)O[C@@](OCCCn2cc(-c3ccc(-c4ccccc4)cc3)nn2)(C(=O)O)C[C@@H]1O` it was 0.27; in that of `COC1(C(=O)O)C[C@H](O)[C@@H](NC(C)=O)[C@H]([C@H](O)[C@H](O)CNC(=O)Nc2ccccc2)O1` (stereo not given in full), below 1.

For the next assay, the target named is T1, Sialic acid-binding Ig-like lectin 7. The assay is described as follows: Binding affinity to human IgG1-fused Siglec-7-Fc assessed as inhibition of Siglec-7-Fc binding to RBC preincubated for 10 mins followed by RBC addition measured after 20 mins by FACS analysis. Put shortly: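 Siglec-7-Fc (human IgG1 fusion), 0.2 μg/mL, premixed 10 min at RT in PBS with inhibitor dilution series. The mix is then added to pelleted freshly isolated human RBCs (0.1% suspension) for 20 min on ice. Bound Fc is detected with biotin goat anti-human Fc (10 μg/mL) and streptavidin-PE, then formaldehyde-fixed and read by flow cytometry. % inhibition is from MFI, with unstained RBCs as 100% and no inhibitor as 0%. IC50 derived.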
In general terms: In flow cytometry, cells or beads pass a laser one at a time.
With `COC1(C(=O)O)C[C@H](O)[C@@H](NC(C)=O)[C@H]([C@H](O)[C@H](O)CO)O1` (stereo not given in full), the IC50 came to 8.07 mM. With `CC(=O)N[C@H]1[C@H]([C@H](O)[C@H](O)CO)O[C@@](OCCCn2cc(-c3ccc(-c4ccccc4)cc3)nn2)(C(=O)O)C[C@@H]1O`, the IC50 was 0.053 mM.

The IC50 is the concentration that inhibits the measured activity by half.
